The test system of assay [1] is Pseudomonas aeruginosa. Kind of assay: Antibacterial activity against Pseudomonas aeruginosa ATCC 25619 assessed as growth inhibition after 20 hrs by microdilution method. The class given is functional. The note with it: ATCC 25619, 20 h. An outline of the steps: (§1)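 Broth microdilution per CLSI in cation-adjusted Mueller-Hinton broth, using serial 2-fold compound dilutions. Each strain was inoculated at 5 × 10⁴ CFU per well in 0.1 mL. Plates were incubated at 35 °C for 20 h, and the MIC was then scored.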
On the technique in general: Broth dilution looks for growth in wells or tubes with falling amounts of substance.

The subject of assay [2] is Pseudomonas aeruginosa. The assay can be described thus: Antibacterial activity against clinical isolate Pseudomonas aeruginosa SR27156 assessed as growth inhibition after 20 hrs by microdilution method. The format is functional. The note with it: SR27156, 20 h. Put shortly:
as §1

Assay [3] concerns Pseudomonas aeruginosa. Kind of assay: Antibacterial activity against Pseudomonas aeruginosa PAO1 assessed as growth inhibition after 20 hrs by microdilution method. The note with it: PAO1, 20 h. The class given is functional. An outline of the steps:
as §1

Assay [4] has as its system Pseudomonas aeruginosa. Kind of assay: Antibacterial activity against Pseudomonas aeruginosa ATCC 27853 assessed as growth inhibition after 20 hrs by microdilution method. The format is functional. The note with it: ATCC 27853, 20 h. An outline of the steps: as §1
The nature of assay [5]: Inhibition of Staphylococcus aureus MraY by fluorescence assay. Put shortly:
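Purified S. aureus MraY was given UDP-MurNAc-dansylpentapeptide as substrate. Formation of dansylated lipid I was followed by fluorescence enhancement (excitation 355 nm, emission 535 nm).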

Assay [6] deals with Pseudomonas aeruginosa. The assay can be described thus: Antibacterial activity against Pseudomonas aeruginosa YY165 deltamexB mutant assessed as growth inhibition after 20 hrs by microdilution method. The note with it: YY165, 20 h. The format is functional. Put shortly: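 Broth microdilution per CLSI in cation-adjusted Mueller–Hinton broth; serial 2-fold compound dilutions inoculated with 5 × 10⁴ CFU per well (0.1 mL), incubated 35 °C for 20 h, then MIC scored. Strain YY165 is a MexB deletion mutant lacking the inner-membrane transporter of the MexAB-OprM efflux system.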

Values after ≈ are worked out from the molar mass of the structure shown.

For orientation: MIC means the lowest concentration that inhibits growth of the organism. As usually defined, the IC50 is the point on the concentration scale where inhibition reaches its midpoint. The low end stands for greater potency in that assay, the high end for weaker potency in that assay.

Consider `CCCCCCCCCCCCCCC[C@H](NC(=O)[C@@H](NC(=O)OCc1ccccc1)[C@@H]1CCNC(=N)N1)C(=O)NCCCN[C@H](C(=O)O)[C@H](O[C@@H]1O[C@H](CN)[C@@H](O)[C@H]1O)[C@H]1O[C@@H](n2ccc(=O)[nH]c2=O)[C@H](O)[C@@H]1O`, for which the minimal inhibitory concentration (MIC) in the assay with Pseudomonas aeruginosa [1], in the assay on Pseudomonas aeruginosa [2], in the assay with Pseudomonas aeruginosa [3], in the assay with Pseudomonas aeruginosa [4] and with Pseudomonas aeruginosa [6] was > 64 µg/mL each time. Besides, in assay [5], the IC50 was 4.2 nM.
As for `CCCCCCCCCCCCCCC[C@H](NC(=O)c1cccnc1)C(=O)NCCCN[C@H](C(=O)O)[C@H](O[C@@H]1O[C@H](CN)[C@@H](O)[C@H]1O)[C@H]1O[C@@H](n2ccc(=O)[nH]c2=O)[C@H](O)[C@@H]1O`, the MIC in the assay on Pseudomonas aeruginosa [1] is 64 µg/mL (≈ 72.9 µM); with Pseudomonas aeruginosa [2], > 64 µg/mL; with Pseudomonas aeruginosa [3], > 64 µg/mL; in the assay with Pseudomonas aeruginosa [4] it was > 64 µg/mL; with Pseudomonas aeruginosa [6], > 64 µg/mL. In assay [5], this compound came in with a half-inhibitory concentration (IC50) of 9.6 nM.
`N=C(N)NCCCCCC(=O)NCCCCCC(=O)NCCCN[C@H](C(=O)O)[C@H](O[C@@H]1O[C@H](CN)[C@@H](O)[C@H]1O)[C@H]1O[C@@H](n2ccc(=O)[nH]c2=O)[C@H](O)[C@@H]1O`: the minimum inhibitory concentration (MIC) in the assay on Pseudomonas aeruginosa [1], with Pseudomonas aeruginosa [2], with Pseudomonas aeruginosa [3], in the assay with Pseudomonas aeruginosa [4] and with Pseudomonas aeruginosa [6] was > 64 µg/mL in each case. In addition, in assay [5], it took 1490 nM to reach half-maximal inhibition (IC50).
For `CCCCCCCCCCCCCCC[C@H](NC(=O)c1ccccc1)C(=O)NCCCN[C@H](C(=O)O)[C@H](O[C@@H]1O[C@H](CN)[C@@H](O)[C@H]1O)[C@H]1O[C@@H](n2ccc(=O)[nH]c2=O)[C@H](O)[C@@H]1O`, the MIC in the assay on Pseudomonas aeruginosa [1], with Pseudomonas aeruginosa [2], in the assay with Pseudomonas aeruginosa [3], in the assay with Pseudomonas aeruginosa [4] and in the assay with Pseudomonas aeruginosa [6] was > 64 µg/mL in each case. Besides, the 50% inhibitory concentration (IC50) in assay [5] worked out at 29.6 nM.
Turning to `CCCCCCCCCCC(=O)N[C@@H](CCCNC(=N)N)C(=O)NCCCN[C@H](C(=O)O)[C@H](O[C@@H]1O[C@H](CN)[C@@H](O)[C@H]1O)[C@H]1O[C@@H](n2ccc(=O)[nH]c2=O)[C@H](O)[C@@H]1O`, the minimal inhibitory concentration (MIC) in the assay with Pseudomonas aeruginosa [1] is 32 µg/mL (≈ 38.6 µM); in the assay on Pseudomonas aeruginosa [2] it was > 64 µg/mL; with Pseudomonas aeruginosa [3], > 64 µg/mL; in the assay on Pseudomonas aeruginosa [4], > 64 µg/mL; in the assay with Pseudomonas aeruginosa [6], > 64 µg/mL. The same compound came in with a concentration for half-maximal inhibition (IC50) in assay [5] of 9.8 nM.
`CCCCCCCCCCCCCCC[C@H](N)C(=O)NCCCN[C@H](C(=O)O)[C@H](O[C@@H]1O[C@H](CN)[C@@H](O)[C@H]1O)[C@H]1O[C@@H](n2ccc(=O)[nH]c2=O)[C@H](O)[C@@H]1O`: the minimum inhibitory concentration (MIC) with Pseudomonas aeruginosa [1] was 32 µg/mL (≈ 41.4 µM); with Pseudomonas aeruginosa [2] it was > 64 µg/mL; in the assay on Pseudomonas aeruginosa [3] it was > 64 µg/mL; in the assay on Pseudomonas aeruginosa [4] it was > 64 µg/mL; in the assay with Pseudomonas aeruginosa [6], 32 µg/mL (≈ 41.4 µM). In assay [5], this compound had an IC50 of 2.6 nM.
As for `CCCCCCCCCCCCCC(=O)N[C@@H](CCCNC(=N)N)C(=O)NCCCN[C@H](C(=O)O)[C@H](O[C@@H]1O[C@H](CN)[C@@H](O)[C@H]1O)[C@H]1O[C@@H](n2ccc(=O)[nH]c2=O)[C@H](O)[C@@H]1O`, the MIC in the assay with Pseudomonas aeruginosa [1] was 16 µg/mL (≈ 18.3 µM); in the assay with Pseudomonas aeruginosa [2], 16 µg/mL (≈ 18.3 µM); with Pseudomonas aeruginosa [3], 32 µg/mL (≈ 36.7 µM); with Pseudomonas aeruginosa [4] it was 32 µg/mL (≈ 36.7 µM); in the assay on Pseudomonas aeruginosa [6], 16 µg/mL (≈ 18.3 µM). In assay [5], this compound came in with an IC50 of 2.1 nM.
`CCCCCCCCCCCCCCC[C@H](NC(=O)c1ccnnc1)C(=O)NCCCN[C@H](C(=O)O)[C@H](O[C@@H]1O[C@H](CN)[C@@H](O)[C@H]1O)[C@H]1O[C@@H](n2ccc(=O)[nH]c2=O)[C@H](O)[C@@H]1O`: the MIC in the assay on Pseudomonas aeruginosa [1] is 64 µg/mL (≈ 72.8 µM); in the assay on Pseudomonas aeruginosa [2] it was > 64 µg/mL; with Pseudomonas aeruginosa [3], > 64 µg/mL; in the assay with Pseudomonas aeruginosa [4], > 64 µg/mL; in the assay on Pseudomonas aeruginosa [6] it was 64 µg/mL (≈ 72.8 µM). This compound also gave an IC50 in assay [5] of 13.5 nM.
Regarding `C[C@@H](O)[C@H]1C(=O)N2C(C(=O)O)=C(S[C@@H]3CN[C@H](CNS(N)(=O)=O)C3)[C@H](C)[C@H]12` [DORIPENEM], the MIC was found to be 0.063 µg/mL (≈ 0.15 µM) in the assay with Pseudomonas aeruginosa [1]; 0.031 µg/mL (≈ 0.0737 µM) with Pseudomonas aeruginosa [2]; 0.5 µg/mL (≈ 1.19 µM) in the assay on Pseudomonas aeruginosa [3]; 0.5 µg/mL (≈ 1.19 µM) in the assay with Pseudomonas aeruginosa [4]; 0.25 µg/mL (≈ 0.595 µM) in the assay on Pseudomonas aeruginosa [6].

The values are drawn from ChEMBL document CHEMBL3286247, “Expansion of Antibacterial Spectrum of Muraymycins toward Pseudomonas aeruginosa” (ACS Med Chem Lett, 2014).
